The test system of assay [1] is CWR22R. Description: Inhibition of pregnenolone-induced cell proliferation of human 22Rv1 cells at 10 to 20 uM pre-incubated for 2 hrs before pregnenolone stimulation for 72 hrs by alamar blue assay. Type of assay: functional, cell-based. In short, it runs like this: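 22Rv1 cells (AKR1C3- and AR-expressing) pretreated 2 h with agents, then cultured 72 h with 20 nM pregnenolone; viable cell number given as percent of pregnenolone-free control.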
(The colour change of resazurin is a common sign of viable cells or microbes.)

Assay [2] concerns CWR22R. Description: Inhibition of pregnenolone-induced cell cell cycle changes in human 22Rv1 cells assessed as reduction in S phase accumulation at 10 uM pre-incubated for 2 hrs before pregnenolone stimulation for 24 hrs by propidium iodide staining based flow cytometry. Type of assay: functional. In short, it runs like this:
(§1)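 Cell cycle in 22Rv1: 2 h pretreatment with or without 10 μM inhibitor, then 24 h with 20 nM pregnenolone; G0/G1, S and G2/M fractions determined by flow cytometry.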
(In general: Flow cytometry measures light scatter and fluorescence of single cells or particles in a stream.)

For assay [3], the system named is CWR22R. Description: Inhibition of pregnenolone-induced cell cell cycle changes in human 22Rv1 cells assessed as increase in G0/GG1 phase accumulation at 10 uM pre-incubated for 2 hrs before pregnenolone stimulation for 24 hrs by propidium iodide staining based flow cytometry. The format is functional. The method, boiled down: as §1
For assay [4], the target named is T1, Aldo-keto reductase family 1 member C3 (Homo sapiens) (UniProt P42330).
T1 sequence (whole entry): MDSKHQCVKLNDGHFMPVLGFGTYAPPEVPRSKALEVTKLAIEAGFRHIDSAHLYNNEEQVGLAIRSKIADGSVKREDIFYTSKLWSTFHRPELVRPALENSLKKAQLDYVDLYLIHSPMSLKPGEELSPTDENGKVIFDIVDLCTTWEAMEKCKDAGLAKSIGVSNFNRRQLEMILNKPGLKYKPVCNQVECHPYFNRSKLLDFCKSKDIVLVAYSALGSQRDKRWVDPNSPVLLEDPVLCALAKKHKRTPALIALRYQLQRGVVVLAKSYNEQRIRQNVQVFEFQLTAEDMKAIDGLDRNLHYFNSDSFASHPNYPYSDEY
The assay can be described thus: Inhibition of AKR1C3 in human 22Rv1 cells assessed as as reduction in finasteride-induced metabolism of 4AD into testosterone at 10 to 20 uM pre-incubated for 2 hrs in presence of finasteride before 4AD addition for 24 hrs by EIA. The format is cell-based. As to conditions: CWR22R. In short, it runs like this:
(§2)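 22Rv1 cells pretreated 2 h with or without 2 μM finasteride and/or inhibitor, then cultured 24 h with 100 nM 4AD; testosterone in cell extracts quantified by EIA and expressed as percent of finasteride-free control.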

Assay [5] concerns CWR22R. Description: Effect on steroid 5alpha-reductase in human 22Rv1 cells assessed as effect on metabolism of 4AD into testosterone at 10 to 20 uM pre-incubated for 2 hrs before 4AD addition for 24 hrs by EIA. Type of assay: cell-based. In short, it runs like this:
as §2

Assay [6] concerns CWR22R. The assay can be described thus: Effect on AKR1C3 gene expression in human 22Rv1 cells at 10 uM incubated for 24 hrs by semiquantitative RT-PCR analysis. Type of assay: functional, cell-based.
Assay [7] deals with T1, Aldo-keto reductase family 1 member C3 (Homo sapiens). The assay can be described thus: Inhibition of AKR1C3 in human 22Rv1 cells assessed as as reduction in AR nuclear translocation at 10 to 20 uM pre-incubated for 2 hrs in absence of finasteride by Western blot analysis. Type of assay: cell-based. The following applies: CWR22R.
Assay [8] shares this target. The assay can be described thus: Inhibition of AKR1C3 in human 22Rv1 cells assessed as as reduction in TMPRSS2 mRNA expression at 10 to 20 uM pre-incubated for 2 hrs before pregnenolone stimulation for 24 hrs by RT-qPCR analysis. The format is cell-based. The following applies: CWR22R. In short, it runs like this:
(§3)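 22Rv1 cells pretreated 2 h with test agents, then stimulated 24 h with 20 nM pregnenolone; AR, TMPRSS2 and PSA mRNA measured by RT-qPCR, given as ratio to pregnenolone-free control.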
In general terms: In qPCR the cycle at which signal appears reflects the starting amount.

Assay [9] has the same target. The assay can be described thus: Inhibition of AKR1C3 in human 22Rv1 cells assessed as as reduction in PSA mRNA expression at 10 to 20 uM pre-incubated for 2 hrs before pregnenolone stimulation for 24 hrs by RT-qPCR analysis. The format is cell-based. As to conditions: CWR22R. The method, boiled down:
as §3

Assay [10] concerns CWR22R. Description: Induction of apoptosis in human 22Rv1 cells assessed as increase in DNA fragmentation at 10 uM pre-incubated for 2 hrs before addition of pregnenolone for 24 hrs by ethidium bromide staining based DNA agarose gel electrophores method. Type of assay: functional, cell-based.
Assay [11] relates to CWR22R. Description: Induction of apoptosis in human 22Rv1 cells assessed as increase in cleaved caspase-3 level at 10 uM pre-incubated for 2 hrs before addition of pregnenolone for 24 hrs by Western blot analysis. The format is functional, cell-based. The method, boiled down: (§4)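 Apoptotic markers in 22Rv1: 2 h pretreatment with or without 10 μM inhibitor and/or 50 μM enzalutamide, then 24 h 20 nM pregnenolone; Bax/Bcl-2 ratio as percent of control; cleaved caspase-3 also by immunofluorescence with DAPI.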

Assay [12] deals with CWR22R. The assay can be described thus: Induction of apoptosis in human 22Rv1 cells assessed as increase in cleaved PARP level at 10 uM pre-incubated for 2 hrs before addition of pregnenolone for 24 hrs by Western blot analysis. Type of assay: functional, cell-based. The method, boiled down:
as §4

Assay [13] deals with T1, Aldo-keto reductase family 1 member C3 (Homo sapiens). Description: Inhibition of AKR1C3 in human 22Rv1 cells assessed as potentiation of enzalutamide-induced apoptosis by measuring increase in DNA fragmentation at 10 uM pre-incubated for 2 hrs before addition of pregnenolone for 24 hrs by ethidium bromide staining based DNA agarose gel electrophores method. The format is cell-based. As to conditions: CWR22R.

The target is the same in assay [14]. Description: Inhibition of AKR1C3 in human 22Rv1 cells assessed as potentiation of enzalutamide-induced apoptosis by measuring increase in Bax level at 10 uM pre-incubated for 2 hrs before addition of pregnenolone for 24 hrs by Western blot analysis. The format is cell-based. The following applies: CWR22R. In short, it runs like this:
as §4

Assay [15] has the same target. The assay can be described thus: Inhibition of AKR1C3 in human 22Rv1 cells assessed as potentiation of enzalutamide-induced apoptosis by measuring increase in cleaved PARP level at 10 uM pre-incubated for 2 hrs before addition of pregnenolone for 24 hrs by Western blot analysis. Type of assay: cell-based. The following applies: CWR22R. The method, boiled down: as §4

Assay [16] has the same target. The assay can be described thus: Inhibition of AKR1C3 in human 22Rv1 cells assessed as potentiation of abiraterone-induced apoptosis by measuring reduction in BCl2 level at 10 uM pre-incubated for 2 hrs before addition of pregnenolone for 24 hrs by Western blot analysis. The format is cell-based. As to conditions: CWR22R.
The target is the same in assay [17]. Description: Inhibition of AKR1C3 in human 22Rv1 cells assessed as potentiation of abiraterone-induced apoptosis by measuring increase in cleaved PARP level at 10 uM pre-incubated for 2 hrs before addition of pregnenolone for 24 hrs by Western blot analysis. The format is cell-based. As to conditions: CWR22R.
The target is the same in assay [18]. Description: Inhibition of AKR1C3 in human 22Rv1 cells assessed as potentiation of abiraterone-induced apoptosis by measuring increase in cleaved caspase-3 level at 10 uM pre-incubated for 2 hrs before addition of pregnenolone for 24 hrs by Western blot analysis. The following applies: CWR22R. Type of assay: cell-based.
For assay [19] the target is unchanged. The assay can be described thus: Inhibition of AKR1C3 in human 22Rv1 cells assessed as potentiation of abiraterone-induced apoptosis by measuring increase in Bax level at 10 uM pre-incubated for 2 hrs before addition of pregnenolone for 24 hrs by Western blot analysis. As to conditions: CWR22R. Type of assay: cell-based.
Assay [20] shares this target. Description: Inhibition of AKR1C3 in human 22Rv1 cells assessed as induction of ROS generation at 10 uM by DCFH-DA dye based flow cytometric analysis. The format is cell-based. As to conditions: CWR22R. In short, it runs like this:
(§5)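 22Rv1 cells exposed 3 h to 10 μM inhibitor and/or abiraterone, or 50 μM enzalutamide; intracellular ROS by flow cytometry as DCF-positive cells, percent of vehicle control.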

For assay [21] the target is unchanged. Description: Inhibition of AKR1C3 in human 22Rv1 cells assessed as potentiation of abiraterone-induced of ROS generation at 10 uM by DCFH-DA dye based flow cytometric analysis. The format is cell-based. As to conditions: CWR22R. The method, boiled down:
as §5

For assay [22] the target is unchanged. Description: Inhibition of AKR1C3 in human 22Rv1 cells assessed as potentiation of enzalutamide-induced of ROS generation at 10 uM by DCFH-DA dye based flow cytometric analysis. Type of assay: cell-based. The following applies: CWR22R. The method, boiled down: as §5
The subject of another assay is PC-3. The following applies: Homo sapiens, at 10 µM.

The source made the active and inactive calls. No cut-off for these calls is given here.

Take `Cc1ccc(NC(=O)c2cc3cccc(O)c3oc2=N)cc1`: the inhibition result (in the assay with CWR22R [1]; in the assay with CWR22R [2]; in the assay with CWR22R [3]; in assay [4]; in assay [7]; in [8]) was “Active” each time. The inhibition entry in assay [9], in assay [13], in assay [14], in [15], in [16] and in [17] was “Active” each time. Further, the inhibition result (in assay [18]; in [19]; in [20]; in assay [21]; in assay [22]; in the assay with PC-3) was “Active” each time. For the same compound, the outcome with CWR22R [5] and in the assay on CWR22R [6] was inactive. Further, the outcome in the assay with CWR22R [10], with CWR22R [11] and in the assay on CWR22R [12] was Active.
`N=c1oc2c(O)cccc2cc1C(=O)Nc1ccc(F)cc1`: the inhibition result (in the assay with CWR22R [1]; in the assay on CWR22R [2]; in the assay with CWR22R [3]; in [4]; in assay [7]; in assay [8]) was “Active” throughout. In addition, the inhibition result in [9], in assay [13], in [14], in [15], in assay [16] and in assay [17] was “Active” throughout. The inhibition entry (in assay [18]; in assay [19]; in assay [20]; in assay [21]; in assay [22]; in the assay on PC-3) was “Active” each time. The result in the assay with CWR22R [5] and in the assay on CWR22R [6] was inactive. The outcome in the assay with CWR22R [10], in the assay on CWR22R [11] and in the assay with CWR22R [12] was Active.

These data come from ChEMBL document CHEMBL4619820, “Development of Novel AKR1C3 Inhibitors as New Potential Treatment for Castration-Resistant Prostate Cancer” (J Med Chem, 2020).
